Measurements from publication PMC4867259 (Free radical biology & medicine, 2016).

Assays:
[1] = target: T1, DEGS1 (Homo sapiens, UniProt O15121); experiment: In vitro DEGS assay with HCT-116 cell homogenates; assay type: biochemical
T1 sequence (O15121 1-323): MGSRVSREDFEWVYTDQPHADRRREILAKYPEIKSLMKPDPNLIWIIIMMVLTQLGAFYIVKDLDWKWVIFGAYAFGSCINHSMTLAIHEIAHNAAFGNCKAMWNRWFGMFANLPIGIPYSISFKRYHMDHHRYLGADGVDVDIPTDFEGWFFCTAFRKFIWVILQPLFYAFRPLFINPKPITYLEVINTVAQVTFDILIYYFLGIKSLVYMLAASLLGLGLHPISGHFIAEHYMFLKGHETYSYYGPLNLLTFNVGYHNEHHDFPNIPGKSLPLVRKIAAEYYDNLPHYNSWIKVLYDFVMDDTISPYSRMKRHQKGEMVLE
In short: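 HCT-116 cells were treated for 1 or 2 h with test compound, reference inhibitor or DMSO. Cells were homogenized in 5 mM Hepes (pH 7.4) with 50 mM sucrose and kept 10 min on ice, and unbroken cells were removed at 250 × g for 5 min at 4 °C. Homogenate was incubated with 2 mM NADH and 10 μM C8:0-dihydroceramide substrate for 1 h at 37 °C. Lipids were extracted and C8:0-Cer and C8:0-SM quantified by LC-MS/MS; n = 3 independent experiments.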

[2] = target: T2, human recombinant COX-2 (Homo sapiens, UniProt P35354); experiment: COX-2 enzyme activity assay; assay type: biochemical
T2 sequence (P35354 18-604): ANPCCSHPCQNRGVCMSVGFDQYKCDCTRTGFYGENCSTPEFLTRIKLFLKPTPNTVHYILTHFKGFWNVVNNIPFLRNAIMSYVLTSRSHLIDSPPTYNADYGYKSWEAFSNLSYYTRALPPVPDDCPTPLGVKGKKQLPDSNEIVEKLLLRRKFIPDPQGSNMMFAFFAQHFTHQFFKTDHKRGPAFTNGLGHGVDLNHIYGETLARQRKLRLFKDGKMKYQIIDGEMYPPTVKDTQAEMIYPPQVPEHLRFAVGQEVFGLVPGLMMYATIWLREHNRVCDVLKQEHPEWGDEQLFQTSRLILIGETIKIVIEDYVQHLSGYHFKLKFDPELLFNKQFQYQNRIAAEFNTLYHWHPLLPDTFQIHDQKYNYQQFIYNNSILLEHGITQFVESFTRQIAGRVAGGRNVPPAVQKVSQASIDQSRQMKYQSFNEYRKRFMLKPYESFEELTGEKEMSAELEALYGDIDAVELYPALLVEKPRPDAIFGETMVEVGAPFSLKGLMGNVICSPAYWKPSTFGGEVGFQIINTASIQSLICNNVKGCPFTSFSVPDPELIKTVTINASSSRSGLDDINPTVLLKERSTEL
In short: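 Test compound was preincubated with enzyme in 0.1 M Tris (pH 8.0) containing 5 mM EDTA, 2 mM phenol and 1 µM hematin. Arachidonic acid (5 µM final) was added for 2 min, and 0.1 M HCl stopped the reaction. Stannous chloride in 0.1 M HCl reduced PGG2/PGH2 to PGF2α, quantified by ELISA. IC50 values are mean ± SEM of four or more independent experiments.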

[3] = target: T3, human recombinant 5-LOX (Homo sapiens, UniProt P09917); experiment: 5-LOX activity, ferrous oxidation-xylenol orange; assay type: biochemical
T3 sequence (P09917 1-674): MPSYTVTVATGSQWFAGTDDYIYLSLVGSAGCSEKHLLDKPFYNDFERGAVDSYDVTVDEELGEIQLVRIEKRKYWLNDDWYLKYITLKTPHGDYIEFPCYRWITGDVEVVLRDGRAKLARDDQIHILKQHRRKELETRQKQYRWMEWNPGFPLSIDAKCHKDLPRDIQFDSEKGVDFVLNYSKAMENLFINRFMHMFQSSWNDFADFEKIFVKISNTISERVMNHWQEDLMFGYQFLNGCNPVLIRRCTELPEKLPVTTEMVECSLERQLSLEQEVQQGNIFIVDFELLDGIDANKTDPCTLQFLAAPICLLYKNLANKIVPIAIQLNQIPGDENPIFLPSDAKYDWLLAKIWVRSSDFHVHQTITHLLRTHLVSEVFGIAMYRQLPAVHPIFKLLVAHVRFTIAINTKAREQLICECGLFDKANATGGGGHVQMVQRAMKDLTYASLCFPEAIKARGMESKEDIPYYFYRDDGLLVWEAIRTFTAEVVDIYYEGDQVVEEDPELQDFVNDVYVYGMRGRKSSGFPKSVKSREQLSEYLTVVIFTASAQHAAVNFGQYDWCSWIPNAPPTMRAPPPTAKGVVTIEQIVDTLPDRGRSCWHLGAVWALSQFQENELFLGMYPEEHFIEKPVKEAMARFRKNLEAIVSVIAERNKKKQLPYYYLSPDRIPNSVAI

[4] = target: T4, DEGS (Rattus norvegicus, UniProt Q5XIF5); experiment: DEGS assay with rat liver microsomal fraction; assay type: biochemical; details: rat liver microsomal fraction as source of DEGS; data not shown
T4 sequence (Q5XIF5 1-323): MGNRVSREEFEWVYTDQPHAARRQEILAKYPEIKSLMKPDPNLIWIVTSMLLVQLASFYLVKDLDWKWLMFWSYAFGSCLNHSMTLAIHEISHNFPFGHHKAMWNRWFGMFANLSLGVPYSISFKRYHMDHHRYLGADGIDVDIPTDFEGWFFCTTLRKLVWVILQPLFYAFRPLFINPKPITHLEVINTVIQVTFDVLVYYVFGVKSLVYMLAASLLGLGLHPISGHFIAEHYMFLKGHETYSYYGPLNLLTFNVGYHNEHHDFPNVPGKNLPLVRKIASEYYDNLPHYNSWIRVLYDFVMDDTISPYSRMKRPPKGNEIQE

[5] = test system: DEGS-1 protein expression in HCT-116 cells; experiment: Western blotting of DEGS-1 protein expression; assay type: cell-based, human; details: 10 or 20 μM for 8 or 16 h
In short: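 HCT-116 cells were lysed in Tris-EDTA buffer with 1% SDS, 2 mM Na3VO4 and protease inhibitors. Protein was measured by BCA, and equal amounts were resolved by SDS-PAGE and immunoblotted with anti-DEGS-1 antibody.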

[6] = test system: HCT-116 cells; experiment: MTT cell viability assay, HCT-116; assay type: cell-based, human; details: time- and dose-dependent
In short: (§1)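 Cells were grown with 10% FBS at 37 °C and 5% CO2: HCT-116 in McCoy's 5A, HT-29 in DMEM. Cells were exposed to test compound at indicated concentrations and times, and viability was read by MTT (mitochondrial dehydrogenase activity) relative to DMSO controls. […] Values are mean SD of at least three independent experiments.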

[7] = test system: HT-29 cells; experiment: MTT cell viability assay, HT-29; assay type: cell-based, human; details: time- and dose-dependent
In short: as §1

[8] = test system: HCT-116 cells; experiment: Annexin V / propidium iodide apoptosis, flow cytometry; assay type: cell-based, human; details: 20 μM for 24 h, compared with DMSO-treated controls
In short: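 HCT-116 cells were grown in McCoy's 5A with 10% FBS at 37 °C and 5% CO2. After treatment, floating and attached cells were pooled and stained with an annexin V–fluorescein/propidium iodide kit. Flow cytometry read apoptosis from annexin V (Ex 488, Em 518 nm) and necrosis from PI (Ex 488-540, Em 617 nm). Data are representative of three or more independent experiments.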

[9] = test system: HCT-116 cells; experiment: Western blotting of LC3-II, caspase-9 and PARP; assay type: cell-based, human; details: 20 μM for 24 h
In short: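 HCT-116 lysates were prepared in Tris-EDTA with 1% SDS, 2 mM Na3VO4 and protease inhibitors, and protein was quantified by BCA. Equal protein was resolved by SDS-PAGE and probed for LC3, caspase-9, PARP-1 and actin. Caspase-9 activation and PARP cleavage served as apoptosis read-outs and LC3-II as the autophagy read-out. Blots are representative of three or more independent experiments.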

[10] = test system: HCT-116 cells; experiment: Sphingolipid levels by LC-MS/MS; assay type: cell-based, human
In short: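 Treated HCT-116 pellets were extracted in methanol/chloroform/water with internal standards (C12:0- and C25:0-ceramide, C17-sphingosine, C17-sphinganine, C12:0-SM), tip-sonicated 20 s, and incubated overnight at 48 °C. An aliquot was taken for total choline phospholipids (enzymatic colorimetric assay). The remainder was hydrolysed with methanolic KOH (37 °C, 2 h) and dried under N2. Positive-mode MRM LC-MS/MS was run, ceramides/sphingoid bases on C18 and SMs on C8; vs DMSO controls, n ≥ 3.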

[11] = test system: colon tumorigenesis induced by AOM and DSS; experiment: AOM/DSS-induced colon tumorigenesis in mice; assay type: in vivo, male Balb/c mice; details: 0.022% in diet

Compound: CCCCCCCCCCCCCC1=C([C@@H](O)[C@H](CO)NC(=O)CCCCCCC)C1 [C8-CPPC, C8-cyclopropenylceramide, reference compound]
- inhibition of DEGS1 enzyme activity ([1]; 1 μM, 1 or 2 h treatment of HCT-116 cells): ~ 95%

Compound: Cc1c(O)cc2c(c1C)O[C@](C)(CCC[C@H](C)CCC[C@H](C)CCCC(C)C)CC2 [γT, γ-tocopherol]
- IC50 [2]: > 50 µM
- inhibition of COX-2 at 50 μM [2]: neither γT nor δT at 50 μM inhibited COX-2
- IC50 [3]: > 50 µM
- inhibition of 5-LOX at 50 μM [3]: neither γT nor δT at 50 μM inhibited COX-2 or 5-LOX

Compound: Cc1cc(O)cc2c1O[C@](C)(CCC[C@H](C)CCC[C@H](C)CCCC(C)C)CC2 [δT, δ-tocopherol]
- inhibition of COX-2 at 50 μM [2]: neither γT nor δT at 50 μM inhibited COX-2
- inhibition of 5-LOX at 50 μM [3]: neither γT nor δT at 50 μM inhibited COX-2 or 5-LOX

Compound: Cc1cc(O)cc2c1O[C@](C)(CCC[C@H](C)CCC[C@H](C)CCCC(C)C(=O)O)CC2 (some centres unmarked) [δT-13’-COOH]
- inhibition of DEGS1 enzyme activity ([1]; 20 μM, 1 h pre-incubation of HCT-116 cells): ~ 38%
- inhibition of DEGS1 enzyme activity ([1]; 20 μM, 2 h pre-incubation of HCT-116 cells): ~ 47%
- inhibition of DEGS enzyme activity [4]: failed to inhibit the enzyme activity
- effect on DEGS-1 protein expression [5]: no effect
- cell viability [6]: decreased the viability
- cell viability [7]: decreased the viability
- apoptosis (annexin V staining) [8]: induced early and late-stage apoptosis
- LC3-II, a marker of autophagy [9]: increase of LC3-II
- C16:0-Cer ([10]; 20 μM, 2 h incubation, compared with solvent controls): significant decrease
- sphingomyelin species and total SMs ([10]; 10 or 20 μM, 1-16 h): persistent decrease
- total dihydroceramides, individual dhCers and dihydrosphingosine ([10]; 10 or 20 μM, after 1-2 h treatment, compared with controls): dose-dependently increased

Compound: C/C(=C\CC/C(C)=C/CC[C@]1(C)CCc2cc(O)cc(C)c2O1)CC/C=C(\C)C(=O)O [δTE-13’-COOH]
- effect on body weight ([11]; compared with the control diet): no effect
- effect on food intake ([11]; compared with the control diet): no effect
- decrease in number of large tumors (> 2 mm^2) ([11]; compared with controls, p < 0.05): 58%
- colon tumors per mouse ([11]; mean ± SEM, n = 15-17, p < 0.01 vs control diet (4.7 ± 0.3)): 3.1 ± 0.3 tumors per mouse
- cell viability [6]: decreased the viability
- cell viability [7]: decreased the viability
- apoptosis (annexin V staining) [8]: induced early and late-stage apoptosis
- LC3-II, a marker of autophagy [9]: increase of LC3-II
